This is an account of results in ChEMBL document CHEMBL1151715, “Novel D-xylose derivatives stimulate muscle glucose uptake by activating AMP-activated protein kinase alpha” (J Med Chem, 2008).

Activity calls are given as the source filed them.

The nature of data set [1]: Cytotoxicity against rat L6 cells by MTT assay. The format is cell-based. The essentials: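 MTT assay on L6 myotubes after the treatment incubations: MTT at 2 mg/mL in αMEM for 30 min at 37 °C, formazan dissolved in DMSO, absorbance read at 570 nm.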
For data set [2], the system named is L6. The data set is described as follows: Effect on [3H]2-deoxy-D-glucose uptake in rat L6 cells at 250 uM relative to control. The format is functional. The gist of the method:
(§1)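 L6 myotubes were held in αMEM with 2% FCS and 23.0 mM D-glucose for 24 h. They were then treated with increasing concentrations in medium with 10% FCS and 23.0 mM D-glucose for 7 or 18 h; vehicle controls ran 18 h. After washing, uptake was measured with 0.1 mM dGlc plus 1.3 µCi/mL [3H]dGlc in PBS pH 7.4 for 5 min at room temperature. Ice-cold PBS stop, SDS lysis, scintillation counting; basal rate set to 100%.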

The test system of data set [3] is L6. The data set is described as follows: Increase in GLUT1myc abundance in rat L6 cell membrane at 150 uM after 7 hrs. The format is functional, cell-based. The gist of the method: (§2)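 Myc-tagged GLUT1 or GLUT4 L6 myotubes were preconditioned at 5.5 or 23.0 mM glucose for 24 h, then treated in 10% FCS medium for 7 h (18 h for the 5 µM agent). Insulin was 200 nM for 30 min. Intact cells were labeled with rabbit anti-myc (1:200), fixed in 3% formaldehyde, and given HRP anti-rabbit IgG (1:2000). OPD colour was read at 492 nm.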

Data set [4] deals with L6. The data set is described as follows: Activation of 5-AMP-induced AMPKalpha in rat L6 cells assessed as […] phosphorylation at 50 uM relative to control in presence of compound C. It is filed as cell-based.
The nature of data set [5]: Effect on [3H]2-deoxy-D-glucose uptake in human skeletal muscle cells at 50 uM relative to control. It is filed as functional.
The subject of data set [6] is L6. The data set is described as follows: Increase in GLUT1myc abundance in rat L6 cell membrane at 20 mM after 7 hrs. The format is functional, cell-based. The essentials: as §2
The test system of data set [7] is L6. The data set is described as follows: Increase in GLUT4myc abundance in rat L6 cell membrane at 50 uM after 7 hrs. The format is functional, cell-based. The gist of the method:
as §2

In data set [8] the test system is L6. The data set is described as follows: Inhibition of [3H]2-deoxy-D-glucose uptake in rat L6 cells at 50 uM in presence of 100 nM wortmannin. The format is functional, cell-based. The essentials:
(§3)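 L6 myotubes at 23 mM D-glucose received 100 nM wortmannin 30 min before the agents. Treatment ran in 10% FCS medium for 7 h (18 h for the 5 µM agent). A 5-min [3H]dGlc uptake (0.1 mM dGlc, 1.3 µCi/mL) in PBS at room temperature followed, with the vehicle basal rate set to 100%.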

The test system of data set [9] is L6. The data set is described as follows: Effect on [3H]2-deoxy-D-glucose uptake in rat L6 cells at 150 uM relative to control. It is filed as functional, cell-based. To be noted: TDE = time-dependent effect. The essentials:
as §1

For data set [10], the species on record is Homo sapiens. The data set is described as follows: Activation of 5-AMP-induced AMPKalpha in human skeletal muscle cells assessed as […] phosphorylation at 50 uM relative to control. The gist of the method:
(§4)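 Primary human skeletal myoblasts from the rectus abdominis of a donor were differentiated into myotubes and treated in medium with 10% (v/v) FCS, 23.0 mM D-glucose and agent, with vehicle controls. Whole-cell lysates were Western blotted for total AMPKα and […]-AMPKα, with ECL detection and densitometry.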

For data set [11], the system named is L6. The data set is described as follows: Effect on [3H]2-deoxy-D-glucose uptake in rat L6 cells at 5 uM relative to control. It is filed as functional, cell-based. To be noted: TDE = time-dependent effect. The essentials:
as §1

The subject of data set [12] is L6. The data set is described as follows: Activation of 5-AMP-induced AMPKalpha in rat L6 cells assessed as […] phosphorylation at 50 uM relative to control. The format is cell-based. The essentials: (§5)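 L6 myotubes preconditioned 24 h in αMEM with 2% FCS and 23.0 mM D-glucose, then given fresh medium with 10% (v/v) FCS, 23.0 mM D-glucose and test agent; controls received vehicle. Whole-cell lysates (Tris pH 7.5 with phosphatase and protease inhibitors) were blotted for AMPKα and […]-AMPKα, detected by ECL, and bands quantified by densitometry.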

Data set [13] concerns L6. The data set is described as follows: Increase in GLUT1myc abundance in rat L6 cell membrane at 5 µM after 18 hrs. It is filed as functional, cell-based. The essentials:
as §2

The subject of data set [14] is L6. The data set is described as follows: Increase in GLUT1myc abundance in rat L6 cell membrane at 50 uM after 7 hrs. The format is functional, cell-based. The essentials:
as §2

Data set [15] has as its system L6. The data set is described as follows: Effect on [3H]2-deoxy-D-glucose uptake in rat L6 cells at 50 uM relative to control. The format is functional, cell-based. The following applies: TDE = time-dependent effect. The gist of the method: as §1
For data set [16], the system named is L6. The data set is described as follows: Effect on [3H]2-deoxy-D-glucose uptake in rat L6 cells at 500 uM relative to control. It is filed as functional. The essentials: as §1
The test system of data set [17] is L6. The data set is described as follows: Effect on [3H]2-deoxy-D-glucose uptake in rat L6 cells at 1 mM relative to control. It is filed as functional. The essentials:
as §1

The species entered for data set [18] is Homo sapiens. The data set is described as follows: Activation of 5-AMP-induced AMPKalpha in human skeletal muscle cells assessed as […] phosphorylation at 150 uM relative to control. The essentials: as §4
The subject of data set [19] is L6. The data set is described as follows: Activation of 5-AMP-induced AMPKalpha in rat L6 cells assessed as […] phosphorylation at 150 uM relative to control in presence of compound C. The format is cell-based.
Data set [20] relates to L6. The data set is described as follows: Activation of 5-AMP-induced AMPKalpha in rat L6 cells assessed as […] phosphorylation at 150 uM relative to control. The format is cell-based. The gist of the method:
as §5

The subject of data set [21] is Serum. The data set is described as follows: Protein binding in fetal calf serum at 5 uM. The format is ADME, cell-free, Bos taurus. The following applies: cattle. The essentials:
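αMEM with 10% FCS was spiked at 4.6–23.0 µM and held 60 min at 37 °C for total concentration. Samples were ultrafiltered through a 10 kDa cutoff (4400g, 60 min), and the filtrate was hexane-extracted and analysed by LC-MS (SIR m/z 432) for free concentration.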

Data set [22] relates to L6. The data set is described as follows: Inhibition of [3H]2-deoxy-D-glucose uptake in rat L6 cells at 150 uM in presence of 100 nM wortmannin. The format is functional, cell-based. The essentials: as §3
Data set [23] is described as follows: Effect on [3H]2-deoxy-D-glucose uptake in human skeletal muscle cells at 150 uM relative to control. The format is functional.
The test system of data set [24] is L6. The data set is described as follows: Increase in GLUT4myc abundance in rat L6 cell membrane at 150 uM after 7 hrs. The format is functional, cell-based. The essentials:
as §2

In data set [25] the test system is L6. The data set is described as follows: Activation of 5-AMP-induced AMPKalpha in rat L6 cells assessed as […] phosphorylation at 5 uM relative to control. It is filed as cell-based. The essentials: as §5
Data set [26] has as its system L6. The data set is described as follows: Activation of 5-AMP-induced AMPKalpha in rat L6 cells assessed as reduction in hexose transport at 5 uM relative to control in presence of compound C. Further details: scale not given: the % may be the effect or the level left.
The nature of data set [27]: Effect on [3H]2-deoxy-D-glucose uptake in human skeletal muscle cells at 5 uM relative to control. The format is functional.
The species named for data set [28] is Homo sapiens. The data set is described as follows: Activation of 5-AMP-induced AMPKalpha in human skeletal muscle cells assessed as […] phosphorylation at 5 uM relative to control. The gist of the method:
as §4

The subject of data set [29] is L6. The data set is described as follows: Effect on [3H]2-deoxy-D-glucose uptake in rat L6 cells at 200 uM relative to control. It is filed as functional. The essentials: as §1
Data set [30] has as its system L6. The data set is described as follows: Increase in GLUT4myc abundance in rat L6 cell membrane at 5 µM after 18 hrs. It is filed as functional, cell-based. The essentials:
as §2

The subject of data set [31] is L6. The data set is described as follows: Increase in GLUT1myc abundance in rat L6 cell membrane at 5 uM after 18 hrs.
Data set [32] has as its system L6. The data set is described as follows: Inhibition of [3H]2-deoxy-D-glucose uptake in rat L6 cells at 5 uM in presence of 100 nM wortmannin. It is filed as functional, cell-based. The gist of the method:
as §3

For data set [33], the system named is Serum. The data set is described as follows: Free concentration in fetal calf serum at 5 uM. The following applies: cattle.
The test system of data set [34] is L6. The data set is described as follows: Effect on [3H]2-deoxy-D-glucose uptake in rat L6 cells at 400 uM relative to control. It is filed as functional. The gist of the method:
as §1

`CCO[C@H]1[C@@H](CO)O[C@@H](c2ccccc2)O[C@H]1C(SCC)SCC` had an MCC in data set [1] of 0.6 mM. The “fold change (FC)” value with L6 [2] is listed as 1.01.

In the case of `CCSC(SCC)[C@@H]1O[C@H](c2ccccc2)O[C@H](CO)[C@@H]1OC`, the Activity entry is “inactive” with L6 [3]; “inactive” with L6 [6] (50 uM, in the assay text read “at 50 uM” for “at 20 mM”); “inactive” in the data set with L6 [13]; “inactive” in the data set on L6 [14]. For the same compound, the Activity in the data set with L6 [4] was 69.2%; in the data set with L6 [9] it was “tde”; in the data set with L6 [11] it was “tde”; with L6 [15], “tde”. In addition, the “fold change (FC)” value in [5] came to 1.4; in the data set on L6 [12], 3.98. For the same compound, the outcome in the data set with L6 [7], in the data set on L6 [8] and in the data set listed under Homo sapiens [10] was Active.

With `CCS[C@@H]1OC[C@@H](O)[C@H](O)[C@H]1O`, the “fold change (FC)” value with L6 [16] turned out to be 0.93. The same compound had an MCC in data set [1] of 1 mM.

In the case of `O[C@@H]1[C@@H](O)[C@@H](OC2=CC=CCO2)OC[C@H]1O`, the “fold change (FC)” value with L6 [17] stood at 0.99. This compound showed an MCC in data set [1] of 5 mM.

With `CCSC(SCC)[C@@H]1O[C@H](c2ccccc2)O[C@H](CO)[C@@H]1O`, the Activity result is “inactive” in the data set on L6 [3]; “inactive” in the data set on L6 [6] (150 uM, in the assay text read “at 150 uM” for “at 20 mM”); “inactive” with L6 [13]; “inactive” in the data set on L6 [14]. The outcome in the data set filed under Homo sapiens [18], in the data set on L6 [22] and in the data set with L6 [24] was Active. In addition, the Activity in the data set on L6 [19] is 60%; in the data set with L6 [9] it was “tde”; with L6 [11], “tde”; in the data set with Serum [21], 98%; in the data set on L6 [15], “tde”. For the same compound, the fold change (FC) was 5.25 in the data set on L6 [20] and 1.49 in data set [23].

`CCSC(SCC)[C@@H]1O[C@H](c2ccccc2)O[C@@H]2CO[C@H](c3ccccc3)O[C@@H]21`: the result in the data set on L6 [3], in the data set on L6 [31], in the data set with L6 [13] and in the data set with L6 [14] was inactive. Also, the results for the fold change (FC) (in the data set with L6 [25]; in data set [27]; in the data set with L6 [29]) were 4.89, 1.59 and 1.06, respectively. Besides, the Activity is 48.8% in the data set on L6 [26], “tde” with L6 [9], “tde” in the data set on L6 [11] and “tde” in the data set with L6 [15]. Besides, the result in the data set listed under Homo sapiens [28], in the data set with L6 [30] and with L6 [32] was Active. In addition, the MCC in data set [1] is 50 mM. The compound further registered a free concentration in the data set with Serum [33] of 100 nM.

In data set [1], `O[C@@H]1[C@@H](O)[C@H](ON2CCCCC2)OC[C@H]1O` displayed an MCC of 1 mM. Besides, in the data set on L6 [34], the “fold change (FC)” value was 0.94.
